# Measured values gathered from unrelated publications.
# Medium: plasma
Structure (SMILES),test system,setting,measurement,result
COc1nc(-c2cc(C)c(N[C@@H](C)c3cc(F)cc(F)c3)nn2)ccc1-n1cnc(C)c1,male CD-1 mouse,"oral, 5 mg/kg, single dose",MRT(0-t),5.4 h
c1ccc(-c2nc(N3CCC(c4ccccn4)C3)c3ccccc3n2)nc1 (stereo not drawn),female BALB/c mouse,"oral, 50 mg/kg",MRT(0-inf),5.7 h
CCc1cc(OC)c2nccc(N3CCc4c(cc(Cn5ccnc5)cc4-c4cn(C)nc4C(F)(F)F)C3=O)c2c1,male CD-1 mouse,"oral, 50 mg/kg",MRT(0-inf),2.5 h
COc1nc(-c2cc(C)c(N[C@@H](C)c3ccc(F)cc3)nn2)ccc1-n1cnc(C)c1,male CD-1 mouse,"intravenous, 1 mg/kg, single dose",MRT(0-t),3.62 h
CCc1cc(C(=O)NC)c2nccc(N3CCc4c(cc(Cn5ccnc5)cc4-c4cn(C)nc4C(F)(F)F)C3=O)c2c1,male CD-1 mouse,"oral, 50 mg/kg",MRT(0-inf),3.1 h
COc1nc(-c2cc(C)c(N[C@@H](C)c3c(F)cc(F)cc3F)nn2)ccc1-n1cnc(C)c1,male CD-1 mouse,"intravenous, 1 mg/kg, single dose",MRT(0-t),3.3 h
COc1ccc2nccc(N3CCc4c(cc(Cn5ccnc5)cc4-c4cn(C)nc4C(F)(F)F)C3=O)c2c1,male CD-1 mouse,"oral, 10 mg/kg",MRT(0-inf),1.4 h
Cc1cc(NC(=O)c2cccc3cc(-c4cccc5[nH]nc(N)c45)ccc23)ccc1F,male CD-1 mouse,"oral, 10 mg/kg",MRT(0-inf),3.54 h
CC(C)(Nc1nc(-c2ccccn2)nc2ccccc12)c1ccccn1,female BALB/c mouse,"intravenous, 1 mg/kg",MRT(0-t),1.2 h
